High-throughput results deposited in PubChem BioAssay by several laboratories.
zfTRPN1 agonist: agonists of zebrafish TRPN1 channel; HEK293 zebrafish TRPN1-YFP, Fluo-8 calcium fluorescence; 100% = response to 87 µM carbachol; activation, % at 3 µM; actives 0.18% (n = 220,000); AID 1424;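 active = activation above its plate's cutoff, the mean activation of test wells on that plate plus 3 SD, cut at about 19% in these data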;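 also: 0% = DMSO alone and 100% = 87 µM carbachol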
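Material – zebrafish TRPN1-YFP in HEK293 cells · Doses – 3 µM single point · Schedule – dye 1 h 37 °C plus 30 min RT · Signal – Fluo-8 calcium fluorescence, excitation 470-495 nm, emission 515-575 nm · Read-out – % activation versus carbachol response · Control set – carbachol high, DMSO low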
CRFBP-R2 agonist: agonists of human CRF-binding protein/CRF-R2 receptor complex; HEK293 CRF-R2/CRF-BP, calcium dye fluorescence (FLIPR); percent of saturating CRF peptide response; activation, % at 13.2 µM; actives 0.46% (n = 350,000); AID 588473;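 active = activation of at least 50%, plus an integration ratio under a set limit after plate pattern correction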;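 also: plate controls were neutral control wells without compound for no effect and CRF at EC100 for full effect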
TRPML3 agonist: human mucolipin-3 channel agonism; Q8TDD5; HEK293 TRPML3-YFP, Fluo-8 calcium fluorescence; 100% = the carbachol control signal; activation, % at 3 µM; actives 0.29% (n = 220,000);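 active = activation above its plate's cutoff, the mean activation of the plate's test wells plus 3 SD, cut at about 12% in these data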;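 also: 0% = DMSO only wells and 100% = carbachol wells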
Target sequence (Q8TDD5 whole entry, looked up): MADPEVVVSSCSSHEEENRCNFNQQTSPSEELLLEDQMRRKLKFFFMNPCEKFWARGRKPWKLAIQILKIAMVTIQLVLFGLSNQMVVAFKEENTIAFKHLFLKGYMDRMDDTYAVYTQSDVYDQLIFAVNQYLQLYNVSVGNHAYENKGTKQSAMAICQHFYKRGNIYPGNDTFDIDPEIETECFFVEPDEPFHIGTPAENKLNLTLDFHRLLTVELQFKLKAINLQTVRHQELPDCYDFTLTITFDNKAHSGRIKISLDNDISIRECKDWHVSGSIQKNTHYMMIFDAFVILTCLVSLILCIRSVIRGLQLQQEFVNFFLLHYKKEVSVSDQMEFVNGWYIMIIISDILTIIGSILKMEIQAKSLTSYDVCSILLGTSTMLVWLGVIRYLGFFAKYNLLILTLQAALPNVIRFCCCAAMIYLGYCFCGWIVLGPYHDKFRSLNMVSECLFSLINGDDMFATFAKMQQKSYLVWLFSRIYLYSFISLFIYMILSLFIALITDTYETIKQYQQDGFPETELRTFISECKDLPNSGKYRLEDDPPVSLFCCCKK
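Material: HEK293 cells stably carrying human TRPML3-YFP; compound dosing: single dose, 3 µM final nominal compound, 0.3% DMSO final; incubation: 1-h 37 °C dye load, 5-s basal, 120-s post-compound reads; technique: Fluo-8 intracellular calcium fluorescence, excitation 470-495 nm, emission 515-575 nm; read-out basis: percent activation from peak-to-basal fluorescence ratio, scaled between DMSO and carbachol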
VIM-2 inhibitor: blocks Pseudomonas aeruginosa VIM-2 metallo-beta-lactamase. purified VIM-2, nitrocefin hydrolysis, epi-absorbance fluorescence. inhibition, % at 5.6 µM. actives 0.89% (n = 290,000);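 active = inhibition above the mean of all tested compounds plus 3 SD, cutoff set per screening run, cut at about 7.5% in these data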;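 also: red hydrolysis product quenches plate fluorescence so inhibitors raise well fluorescence; 0% = enzyme with DMSO and 100% = DMSO without enzyme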
CRFBP-R2 block: CRF-BP/CRF-R2 complex antagonism; inhibition, % at 11.8 µM; HEK293 CRF-R2/CRF-BP, CRF-induced calcium fluorescence; actives 0.59% (n = 350,000);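 active = inhibition of the ligand-induced calcium signal above about 50% at the single tested concentration, limit read from the data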
IMP-1 inhibitor: blocks Pseudomonas aeruginosa IMP-1 metallo-beta-lactamase; inhibition, % at 5.6 µM; AID 1556; actives 0.45% (n = 290,000); purified IMP-1, nitrocefin hydrolysis, epi-absorbance fluorescence;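 active = inhibition above the mean plus 3 SD of all compounds in the same screening run, cut at about 4.5% in these data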;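 also: 0% = IMP-1 with DMSO and 100% = DMSO wells lacking enzyme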
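assay system = purified recombinant IMP-1 metallo-beta-lactamase enzyme | schedule = 15 min preincubation plus 25 min reaction at 25 °C | signal = Epi-absorbance fluorescence, 480 nm excitation, 530 nm emission | read-out basis = percent inhibition from optical density relative to buffer-blank wells | controls = IMP-1 with DMSO as 0%, enzyme-free DMSO as 100%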
* marks the source's active call; other numbers are inactive results; . = no result given; ! = not active in a repeat. Shown are actives, neighbours in structure and some others; about 2.1% of the full set was active somewhere.

SMILES	zfTRPN1 agonist	CRFBP-R2 agonist	TRPML3 agonist	VIM-2 inhibitor	CRFBP-R2 block	IMP-1 inhibitor
COc1ccc(CN2C(=O)NC(=O)/C(=C/c3ccoc3)C2=O)cc1	18	10	11	-2	51*	1
CCCCCc1nc2ccccc2c(=O)n1-c1ccccc1[N+](=O)[O-]	0	0	0	-2	-2	0
CN1OC[C@@H]2CN[C@H](c3ccc(Br)cc3)C[C@@H]21	.	-2	.	.	-6	.
CC(=O)OCC12CC(OC(=O)CC(C)C)C(C)=CC1OC1C(O)C(OC(C)=O)C2(C)C12CO2 (configuration not stated)	.	-3	.	.	-2	.
C=C(C)[C@@]12OC3(c4ccccc4)O[C@@H]1C1[C@@H]4O[C@]4(CO)[C@@H](O)[C@]4(O)C(=O)C(C)=C[C@H]4[C@@]1(O3)[C@H](C)[C@H]2OC(=O)/C=C/C=C/c1ccccc1 (some centres not stated)	.	2	.	.	111*	.
O=C(NC(=S)N1CC1)c1ccccc1	.	5	.	.	15	.
O=C(O)c1ccccc1-c1ccc(C=C2C(=O)N(c3ccccc3)C(=S)N(c3ccccc3)C2=O)o1	.	2	.	1	-6	14*
CCN1C(=O)C(=Cc2cc(C)n(C3CC3)c2C)C(=O)N(CC)C1=S	7	6	1	0	-10	12*
CCCCn1c(O)c(C(=O)/C=C/c2c[nH]c3ccccc23)c(=O)[nH]c1=O	-1	130*	1	-2	-100	-2
CN1C(=O)C(=Cc2cc([N+](=O)[O-])ccc2N2CCCCC2)C(=O)N(C)C1=O	0	-1	1	-1	2	-2
NC(Cc1ccc(O)cc1)C(=O)NN=Cc1ccc(N(CCCl)CCCl)cc1 (configuration not stated)	.	1	.	.	60*	.
Cc1cc(C)c(C)c(C(O)(C(=O)O)c2ccccc2)c1 (configuration not stated)	.	1	.	.	-13	.
COC1CCC(OC2CC(C3(C)CCC4(CC(O)C(C)C(C(C)/C=C(\C)C(=O)C(C)CC(C)C(=O)O)O4)O3)OC3(OC(C4OC(O)(CO)C(C)CC4C)CC3C)C2C)OC1C (configuration not stated)	.	25	.	.	-42	.
CC(C)(C)n1cc(C(=O)c2ccc3ccccc3c2O)cn1	1	-2	0	-3	0	-3
CCc1ccc(-n2c(O)c(/C=N/NC(=O)c3ccncc3)c(=O)[nH]c2=O)cc1	2	-3	1	-3	10	13*
O=S(=O)(c1ccccc1)N1Cc2ccccc2-n2nncc2C1	.	-1	.	.	13	.
COc1ccc(C(SCC(NC(=O)OCc2ccccc2)C(=O)O)c2ccc(OC)cc2)cc1 (configuration not stated)	.	1	.	.	28	.
CS(=O)(=O)Nc1ccc(Cc2noc(-c3ccc4[nH]cc(CCN)c4c3)n2)cc1	0	.	1	29*	.	0
Nc1ccc(-c2ccc(N)cc2)cc1	.	-2	.	.	4	.
Cc1ccc(OP2(=O)Nc3cc(C)c(C)cc3S2)cc1 (configuration not stated)	.	-1	.	.	-4	.
COC(=O)Cn1cc(/C=C2\C(=O)NC(=O)N(c3ccccc3)C2=O)c2ccccc21	.	87*	.	1	-48	0
CS(=O)(=O)c1ccc(C2=C(CNC(=O)c3nccs3)[C@H]3CC[C@@H](C2)N3Cc2ccco2)cc1	.	-1	.	.	21	.
CC/C(=C\C=C\[C@@H]1C=C[C@@H]2CCC[C@H]2[C@@H]1C(=O)c1ccc[nH]1)[C@@H]1O[C@@H]([C@@H](C)C(=O)O)CC[C@@H]1C	16	67*	1	-1	22	3
Cc1c2ccncc2c(C)c2c1[nH]c1ccccc12	6	101*	4	2	-135	-6
CCOP(=O)(OCC)c1cccc(O)c1	0	-1	1	-1	14	-2
SMILES	zfTRPN1 agonist	CRFBP-R2 agonist	TRPML3 agonist	VIM-2 inhibitor	CRFBP-R2 block	IMP-1 inhibitor
O=C(NCC1=C(c2ccc3ccccc3c2)C[C@@H]2CC[C@H]1N2Cc1ccco1)c1ccc([N+](=O)[O-])cc1	.	-2	.	.	-11	.
O=C1NC(=O)C(=Cc2coc3ccccc3c2=O)C(=O)N1	1	71*	2	0	-45	-2
O=[N+]([O-])c1ccc(N2CCNCC2)cc1NC1CC1	2	.	0	1	.	0
Cc1cc(OCc2nn[nH]n2)c2c3c(c(=O)oc2c1)CCCC3	1	0	1	9.0*	-13	1
COc1cc2c(cc1OC)-c1c(OC)c(OC)c(OC)c3ccnc(c13)C2=O	0	2	0	9.4*	24	-4
CC(C)(C)P(=O)(NCc1ccccc1)c1ccccc1 (configuration not stated)	1	-3	0	-4	-5	-2
CC1(C)OC(c2ccccc2)=C/C(=C/C=C2C(=O)NC(=S)NC2=O)O1	9	144*	4	0	-194	1
